Results collected from several papers.
Each line is one published result; the experiments were not run side by side.
USP5: Ubiquitin carboxyl-terminal hydrolase 5 (USP5, Homo sapiens, UniProt P45974)
ADORA1: Adenosine receptor A1 (ADORA1, Homo sapiens, UniProt P30542)
MMP7: Matrilysin (MMP7, Homo sapiens, UniProt P09237)

Cn1cc(-c2cccc(N3CCc4c(sc5c4CC(C)(C)C5)C3=O)c2CO)cc(Nc2ccncn2)c1=O  inhibition (Inhibitor of nuclear factor kappa-B kinase subunit alpha (CHUK, Homo sapiens, UniProt O15111); enzyme activity; inhibitor; 1 µM): -5%
CCOC(=O)c1ccc(OC(=O)CCCCCNC(=N)N)cc1  inhibition (USP5; enzyme activity; inhibitor; 10 µM): 1%
CCN(CC)CCCC[C@H](NC(=O)[C@H](CC(C)C)NC(=O)[C@H](C)NC(=O)[C@H](Cc1ccccc1)NC(=O)c1ccc(C(C)(C)C)cc1)C(=O)N[C@@H](CO)C(=O)OC  inhibition (Neuromedin-K receptor (TACR3, Homo sapiens, UniProt P29371); ligand displacement; radioligand; 10 µM): 8%
CN(C)C(=O)COC(=O)Cc1ccc(OC(=O)c2ccc(NC(=N)N)cc2)cc1  inhibition (USP5; enzyme activity; inhibitor; 10 µM): 1%
O[C@H]1[C@H](n2cnc3c(NC(C4CCCCC4)C4CCCCC4)nc(Cl)nc32)[C@H]2C[C@@]2(CCl)[C@H]1O  inhibition (ADORA1; ligand displacement; radioligand; 10 µM): 63%
C#Cc1n[nH]c2c(-c3cn([C@@H](C)c4ccccc4)c(=O)[nH]c3=O)cc(F)cc12  inhibition (Tyrosine-protein kinase receptor UFO (AXL, Homo sapiens, UniProt P30530); enzyme activity; inhibitor; 0.1 µM): 41.4%
N=C(N)c1ccc2cc(OC(=O)c3ccc(N=C(N)N)cc3)ccc2c1  inhibition (USP5; enzyme activity; inhibitor; 10 µM): 0%
CCCCSC[C@@]12C[C@@H]1[C@@H](n1cnc3c(NC(C4CCCC4)C4CCCC4)nc(Cl)nc31)[C@H](O)[C@@H]2O  inhibition (ADORA1; ligand displacement; radioligand; 10 µM): -1%
Cn1c(=O)c2ncnnc2n(C)c1=O  inhibition (USP5; enzyme activity; inhibitor; 17 µM): 98%
C[C@H](C(=O)N[C@H]1COc2ccccc2[C@@H]1S(C)(=O)=O)c1ccc(F)cc1  inhibition (MMP7; enzyme activity; inhibitor; 10 µM): -6%
O[C@H]1[C@H](n2cnc3c(NC(C4CCCC4)C4CCCC4)nc(Cl)nc32)[C@H]2C[C@@]2(CSc2ccccc2F)[C@H]1O  inhibition (ADORA1; ligand displacement; radioligand; 10 µM): -6%
c1ccc(C(NCCNC(c2ccccc2)c2ccccc2)c2ccccc2)cc1  inhibition (MMP7; enzyme activity; inhibitor; 10 µM): -5%
CNC(=O)[C@H](Cc1ccccc1)NC(=O)[C@H](CC(C)C)[C@H](CSc1cccs1)C(=O)NO  inhibition (MMP7; enzyme activity; inhibitor; 100 pM): 4%
C#Cc1n[nH]c2c(-c3cn(C(C)c4ccccn4)c(=O)[nH]c3=O)cc(F)cc12 (stereo not drawn)  inhibition (Dual specificity protein kinase CLK1 (CLK1, Homo sapiens, UniProt P49759); enzyme activity; inhibitor; 1 µM): 3.7%
COc1cc(Nc2ncc(F)c(Nc3ccc4c(n3)NC(=O)C(C)(C)O4)n2)cc(OC)c1OC  inhibition (Serine/threonine-protein kinase 32C (STK32C, Homo sapiens, UniProt Q86UX6); binding; competition with immobilised ligand; 10 µM): 0%
